Experimental data taken from ChEMBL document CHEMBL4270585, “Novel selenadiazole derivatives as selective antitumor and radical scavenging agents” (Eur J Med Chem, 2018).

Assays:
Type in all cases: functional
PC-3 [1] = experiment: Growth inhibition of human PC3 cells assessed as cell growth at 10 uM after 72 hrs by MTT assay relative to control; details: PC-3, 72 h, read-out: Activity
Procedure, shortened: (§1)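 MTT colorimetric microassay after 72 h treatment at 100 µM and 10 µM. Output is percentage of cell growth ± SEM from at least 3 independent experiments, each run in quadruplicate.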

PC-3 [2] = experiment: Growth inhibition of human PC3 cells assessed as cell growth at 100 uM after 72 hrs by MTT assay relative to control; details: PC-3, 72 h, read-out: Activity; procedure, shortened: as §1
MCF7 [3] = experiment: Growth inhibition of human MCF7 cells assessed as cell growth at 10 uM after 72 hrs by MTT assay relative to control; details: MCF7, 72 h, read-out: Activity; procedure, shortened: as §1
MCF7 [4] = experiment: Growth inhibition of human MCF7 cells assessed as cell growth at 100 uM after 72 hrs by MTT assay relative to control; details: MCF7, 72 h, read-out: Activity; procedure, shortened: as §1
Calu-1 [5] = experiment: Growth inhibition of human HTB-54 cells assessed as cell growth at 10 uM after 72 hrs by MTT assay relative to control; details: Calu-1, 72 h, read-out: Activity; procedure, shortened: as §1
Calu-1 [6] = experiment: Growth inhibition of human HTB-54 cells assessed as cell growth at 100 uM after 72 hrs by MTT assay relative to control; details: Calu-1, 72 h, read-out: Activity; procedure, shortened: as §1
HT-29 [7] = experiment: Growth inhibition of human HT-29 cells assessed as cell growth at 10 uM after 72 hrs by MTT assay relative to control; details: HT-29, 72 h, read-out: Activity; procedure, shortened: as §1
HT-29 [8] = experiment: Growth inhibition of human HT-29 cells assessed as cell growth at 100 uM after 72 hrs by MTT assay relative to control; details: HT-29, 72 h, read-out: Activity; procedure, shortened: as §1
CCRF-CEM [9] = experiment: Growth inhibition of human CCRF-CEM cells assessed as cell growth at 10 uM after 72 hrs by MTT assay relative to control; details: read-out: Activity; procedure, shortened: as §1
CCRF-CEM [10] = experiment: Growth inhibition of human CCRF-CEM cells assessed as cell growth at 100 uM after 72 hrs by MTT assay relative to control; details: read-out: Activity; procedure, shortened: as §1

| SMILES | growth at 10 µM (PC-3 [1]) [%] | growth at 100 µM (PC-3 [2]) [%] | growth at 10 µM (MCF7 [3]) [%] | growth at 100 µM (MCF7 [4]) [%] | growth at 10 µM (Calu-1 [5]) [%] | growth at 100 µM (Calu-1 [6]) [%] | growth at 10 µM (HT-29 [7]) [%] | growth at 100 µM (HT-29 [8]) [%] | growth at 10 µM (CCRF-CEM [9]) [%] | growth at 100 µM (CCRF-CEM [10]) [%] |
| --- | --- | --- | --- | --- | --- | --- | --- | --- | --- | --- |
| O=C(Nc1ccncc1)c1ccc2n[se]nc2c1 | 122 | 64.7 | 93.5 | 50.1 | 113 | 79.6 | 83.7 | 58.3 | 106 | 68.6 |
| O=C(NCCCO)c1ccc2n[se]nc2c1 | 131 | 74.5 | 57 | 13.7 | 151 | 99.2 | 99.8 | 58.8 | 106 | 58.9 |
| O=C(NCc1ccccc1)c1ccc2n[se]nc2c1 | 98.2 | 27.8 | 56.7 | -5.7 | 97.8 | 23.6 | 92.7 | 37.8 | 114 | 44.7 |
| O=C(NCc1ccc(Br)cc1)c1ccc2n[se]nc2c1 | 58.3 | 29.7 | 43.1 | 11.3 | 71 | 69.3 | 57.7 | 23.4 | 53.6 | 35.7 |
| CCNC(=O)c1ccc2n[se]nc2c1 | 101 | 54.5 | 95.1 | 25.9 | 85.4 | 48.1 | 86.7 | 57.8 | 97.8 | 24.9 |
